The list is not random: actives were taken first. Their share in the collection is about 2.4%.
Autophagy HCS – alters autophagy in cells. MEF GFP-LC3 puncta imaging; test concentration mostly 10 µM. calls only at 10 µM (by protocol). 190,000 tested, 0.98% active;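 active = percentage of spot-positive cells more than 3 SD above its plate mean, without a fluorescence outlier flag or 80% toxicity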;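 also: spot-positive cell cutoff set from DMSO-treated cells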
Hck Nef HTS – blocks Nef-activated human Hck kinase. inhibition, % at 20 µM. 220,000 tested, 0.68% active. P08631. AID 463187. Recombinant Hck-YEEI plus Nef, Z-Lyte FRET kinase assay;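 active = Hck-Nef kinase inhibition above about 50%, limit read from the data; inactive = inhibition below that limit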;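 also: 0% = DMSO with Hck plus Nef and 100% = Hck alone without Nef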
Target sequence (P08631 whole entry, looked up): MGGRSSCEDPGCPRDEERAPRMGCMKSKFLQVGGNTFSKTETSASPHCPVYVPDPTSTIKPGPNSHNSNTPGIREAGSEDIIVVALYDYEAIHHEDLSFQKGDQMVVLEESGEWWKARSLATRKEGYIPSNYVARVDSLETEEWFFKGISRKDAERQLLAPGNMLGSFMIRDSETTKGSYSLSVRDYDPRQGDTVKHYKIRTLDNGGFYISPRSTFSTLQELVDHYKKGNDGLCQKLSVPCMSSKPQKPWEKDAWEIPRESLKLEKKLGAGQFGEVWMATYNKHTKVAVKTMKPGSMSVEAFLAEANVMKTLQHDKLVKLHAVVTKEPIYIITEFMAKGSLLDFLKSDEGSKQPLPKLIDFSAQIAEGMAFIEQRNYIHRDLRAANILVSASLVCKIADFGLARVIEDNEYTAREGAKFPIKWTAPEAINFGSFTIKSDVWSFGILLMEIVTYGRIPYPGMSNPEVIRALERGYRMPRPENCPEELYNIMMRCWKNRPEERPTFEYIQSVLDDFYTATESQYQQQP
L929 necroptosis – L929 zVAD cell death inhibition. L929 zVAD necroptosis rescue, ATP luminescence, 24 h; with zVAD 60 µM. viability rescue, % at 10 µM. 220,000 tested, 0.38% active. AID 1377;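 active = activation, scaled between plate controls, above about 75%, limit read from the data; inactive = activation under that limit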;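 also: 0% = zVAD with DMSO and 100% = DMSO alone without zVAD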
Mdm2 ligase inh – Mdm2 E3 ligase (human) inhibition. Q00987. cell-based MDM2 ubiquitination luciferase reporter, 2 h; 0 = plate control, 100 = twice control, blank-subtracted. signal enhancement, % at 5 µM. 210,000 tested, 0.11% active. AID 1230;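 active = signal enhancement of 30% or more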;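 also: luminescence tracks abundance of the self-degrading MDM2-luciferase fusion protein; higher signal means inhibition of MDM2 E3 ligase activity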
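test system = mammalian cells stably expressing self-ubiquitinating, self-degrading MDM2 E3–luciferase fusion | quantity = 2000 cells/well | incubation = cell settling 4 h, compound treatment 2 h, both 37 °C | signal = luminescence with SteadyLite reagent, 15 min at room temperature | evaluation = % enhancement relative to plate controls after blank subtraction | benchmarks = plate controls and plate blanks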
TNF necrop inh – TNF-alpha cell death inhibition in Jurkat FADD-/- cells; Jurkat FADD-/- TNF necroptosis rescue, ATP luminescence, 24 h; 0 = TNF only, 100 = no-TNF cells; activation (protection from cell death), % at 10 µM; 220,000 tested, 0.068% active;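 active = activation, meaning protection from cell death, of at least 50% relative to plate controls; inactive = activation below 50%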;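 also: necroptosis triggered by 40 ng/mL TNF-alpha added together with compound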
Dynein cargo inh – dynein cargo transport inhibition; 3617.4 mouse cells, GR-EGFP nuclear translocation imaging; test concentration mostly 20 µM; stimulated with dexamethasone, 1 µM; hits give low values; z-score, hits read low; 220,000 tested, 0.47% active; AID 1381;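 active = plate z-score of nuclear minus cytoplasmic receptor signal below a set negative limit, without overly bright fluorescence or cell loss, cut at about -3.5 in these data, passing the limit was not always enough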;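 also: z-score of nuclear minus cytoplasmic ring GR-EGFP intensity difference per well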
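Buffer or medium: tetracycline-free induction medium containing charcoal-stripped FBS / Reagent: dexamethasone agonist, 1.0 µM final, for 30 min / Technique: automated 10x imaging of fixed Hoechst-stained cells / Times: induction 48 h, compound 1 h, agonist 30 min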
zVAD death conf – confirmed blocker of zVAD induced death in L929 cells; AID 463117; activation (protection from necroptosis), % at 10 µM; L929 zVAD-induced necroptosis rescue, ATP luminescence, 24 h; shares compounds with L929 necroptosis; 760 tested, 16% active;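 active = mean protection from necroptosis of at least 50% over duplicate tests; inactive = mean protection below 50%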;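 also: 0% = cells with zVAD alone and 100% = vehicle cells without zVAD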
The depositor's hits bear a star.

O=C(Nc1ccc(F)cc1)Nc1ccccc1C(=O)NCCN1CCNC1=O was read as Hck Nef HTS -2, L929 necroptosis 0, Mdm2 ligase inh 0, TNF necrop inh -1 and Dynein cargo inh 1.5.
For CC(C)(C)C1CCc2nc(NC(=O)Cc3cn4ccsc4n3)sc2C1 (configuration not stated) the results were Autophagy HCS inactive, Hck Nef HTS -1, L929 necroptosis 76*, Mdm2 ligase inh -15, TNF necrop inh 4, Dynein cargo inh -0.083 and zVAD death conf 23.
`Cn1c(=O)c2nc(NCc3ccccc3)cnc2n(C)c1=O` gave Autophagy HCS inactive, Hck Nef HTS 3, L929 necroptosis 0, Mdm2 ligase inh -11, TNF necrop inh 0 and Dynein cargo inh -0.78.
Screening CN1CCN(C(c2cccc(C(F)(F)F)c2)c2nnnn2Cc2ccccc2)CC1 (configuration not stated) returned Autophagy HCS inactive, Hck Nef HTS 0, L929 necroptosis 0, Mdm2 ligase inh -7, TNF necrop inh 2 and Dynein cargo inh 0.12.
Screening CNc1ncc(C(=O)c2ccc(F)cc2)s1 returned Autophagy HCS inactive, Hck Nef HTS -9, L929 necroptosis 85*, Mdm2 ligase inh -11, TNF necrop inh 7, Dynein cargo inh -0.69 and zVAD death conf 4.
For COc1ccc(C(=O)OCC(=O)NC(=O)NC2CCCC2)c(O)c1 the results were Autophagy HCS inactive, Hck Nef HTS -18, L929 necroptosis 77*, Mdm2 ligase inh -13, TNF necrop inh 1, Dynein cargo inh 0.013 and zVAD death conf 10.
CCOC(=O)c1c(NC(=S)NCc2ccccc2)sc2c1CCN(C(=O)OCC)C2 was read as Hck Nef HTS -26, L929 necroptosis 0, Mdm2 ligase inh -18, TNF necrop inh 1 and Dynein cargo inh 0.26.
Screening CC(C)(C)c1cc(NCc2ccccn2)n2ncc(-c3ccc(Cl)cc3)c2n1 returned Hck Nef HTS -5, L929 necroptosis 77*, Mdm2 ligase inh 0, TNF necrop inh 4, Dynein cargo inh 1.1 and zVAD death conf 1.
Screening Nc1ccc(Nc2nc(-c3cc4ccccc4oc3=O)cs2)cc1 returned Autophagy HCS inactive, Hck Nef HTS 23, L929 necroptosis 80*, Mdm2 ligase inh -3, TNF necrop inh -6, Dynein cargo inh 0.058 and zVAD death conf 4.
Cc1cc(-c2n[nH]c(=S)n2/N=C/C(Cl)=C/c2ccccc2)n[nH]1 was read as Autophagy HCS inactive, Hck Nef HTS -3, L929 necroptosis 83*, Mdm2 ligase inh -11, TNF necrop inh -4, Dynein cargo inh -0.37 and zVAD death conf 2.
Screening CN(C)CCCNc1cc(C(C)(C)C)nc2c(-c3ccc(Cl)cc3)cnn12 returned Hck Nef HTS -9, L929 necroptosis 6, Mdm2 ligase inh -11, TNF necrop inh -27 and Dynein cargo inh 5.3.
O=c1/c(=C/c2ccc(O)c([N+](=O)[O-])c2)sc2nc3ccccc3n12 was read as Autophagy HCS inactive, Hck Nef HTS 36, L929 necroptosis 0, Mdm2 ligase inh -21, TNF necrop inh 3 and Dynein cargo inh 2.1.
For Cn1ncc2c(Nc3ccc4ccccc4c3)ncnc21 the results were Autophagy HCS inactive, Hck Nef HTS 1, L929 necroptosis 92*, Mdm2 ligase inh -1, TNF necrop inh -3, Dynein cargo inh 0.42 and zVAD death conf 3.
For CN(CC(=O)Nc1cccc2c1CCCC2)S(=O)(=O)c1ccccc1 the results were Autophagy HCS inactive, Hck Nef HTS -1, L929 necroptosis 0, Mdm2 ligase inh -4, TNF necrop inh -3 and Dynein cargo inh 0.61.
CCCN(CCC)CCNC(=O)c1cc2c(=O)n(C)c3ccccc3c2n1C was read as Hck Nef HTS 22, L929 necroptosis 78*, Mdm2 ligase inh -20, TNF necrop inh 5, Dynein cargo inh 0.14 and zVAD death conf 33.

Assay outcomes: PubChem, several laboratories
